Activity calls are given as the source filed them.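 How the source made its calls: active means compounds blocking phage killing of the bacteria by at least 50% at some tested dose; inactive means the rest.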
Legend:
[1] = inhibition of K1F phage lysis of E. coli UTI89, confirmation, bacterial capsule biogenesis inhibitors, C7 control, OD600 (AID 504358); settings: E. coli UTI89 K1F phage lysis inhibition, OD600; for SI: measured here: selectivity index CC50/IC50, stronger effect = higher value
Procedure, shortened: (§1)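 Assay system – E. coli UTI89 K1 cells with K1F phage · Times – 1.25 h compound, then 3 h phage, 37 °C · Signal – absorbance at 600 nm, before infection and 3 h after · Read-out basis – phage lysis inferred from OD600 3 h after phage infection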

[2] = tested on: E. coli UTI89 K1F phage lysis inhibition, OD600; experiment: as above; settings: for CC50: measured here: cytotoxicity
Procedure, shortened: as §1

Row | IC50 [2] | Compound | outcome [1] | CC50 [2] | SI [1]
1 |  | Cc1ccc(C2c3c(oc4cc(C)c(C)cc4c3=O)C(=O)N2CCCN2CCOCC2)cc1 (stereo unspecified) | inactive | 44.4 µM | 
2 | 3 µM | O=C(Nc1ccncc1)c1ccc2ncsc2c1 |  | > 100 µM | > 33
3 | 10.6 µM | COc1ccc2nc(NC(=O)c3ccc(Br)s3)sc2c1 |  | > 100 µM | > 9.4
4 | 69.8 µM | CC1(C(=O)O)CCC(C(=O)Nc2ccc3ccccc3c2)C1(C)C (stereo unspecified) |  | > 100 µM | > 1.4
5 |  | O=C(O)c1cc(-c2c[nH]c3ccccc23)nc2cc3ccccc3cc12 | inactive |  | 
6 |  | Cc1cc(C)c2c(=O)c(-c3cc(C(=O)O)c4cc5ccccc5cc4n3)coc2c1 | inactive |  | 
7 |  | COc1ccc(OC)c(-c2cc(C(=O)O)c3cc4ccccc4cc3n2)c1 | inactive |  | 
8 | 26.1 µM | O=C(NCc1cc([N+](=O)[O-])ccc1O)c1cccnc1Sc1ccccc1Cl |  | > 100 µM | > 3.8
9 | 6.2 µM | CCOc1ccc(-c2cc(NC(=O)c3c(F)cccc3F)c(C(=O)O)s2)cc1 |  | 66.7 µM | 10.8
10 |  | C=CCOc1ccc(C2c3c(oc4ccccc4c3=O)C(=O)N2CCCN2CCOCC2)cc1 (stereo unspecified) | inactive | > 100 µM | 
11 |  | O=C(O)c1cc(-c2cccc(Cl)c2)nc2cc3ccccc3cc12 | inactive |  | 
12 |  | O=C(COc1ccc(Cl)cc1Cl)Nc1ccc(C(=O)Nc2ccccc2C(=O)O)cc1 |  | 45.3 µM | 
13 |  | O=C(NCc1cc([N+](=O)[O-])ccc1O)c1cccnc1Sc1ccccc1 |  | > 100 µM | 
14 | 3.3 µM | O=C(ONc1ccc(N=NC(=O)c2ccccc2O)cc1)c1ccccc1 |  | 45.1 µM | 13.7
15 | 22.6 µM | CC1=NN2C(=N)/C(=C\c3ccc(SCc4ccco4)o3)C(=O)N=C2S1 |  | > 100 µM | 4.4

From PubChem BioAssay AID504358 (Southern Research Specialized Biocontainment Screening …, 2011)
